The source made the active and inactive calls. No cut-off for these calls is given here.
Tests used:
[1] = Metabolic stability in mouse skin homogenate assessed as compound remaining at 10 uM measured after 1 hrs by LC-MS analysis; type: ADME, tissue-based, Skin of body; conditions: tissue homogenate
[2] = Metabolic stability in human plasma assessed as compound remaining at 10 uM measured after 1 hrs by LC-MS analysis; type: ADME, cell-free
In short: (§1)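 Prodrugs (10 μM) spiked into mouse or human plasma, shaken at 37 °C; samples at 0 and 60 min quenched in cold acetonitrile with losartan internal standard, centrifuged, diluted, run by LC-HRMS; % remaining from analyte/IS peak-area ratio.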

[3] = Chemical stability in pH 1.2 assessed as compound remaining at 10 uM measured after 1 hrs by LC-MS/MS analysis; type: physicochemical; conditions: buffer, pH 1.2, 1 h
In short: (§2)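 Compounds incubated in buffers at pH 1.2, 4.5 or 7.4 at 37 °C for 1 h; prodrug disappearance followed by LC–MS/MS as % remaining.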

[4] = Metabolic stability in human skin homogenate assessed as compound remaining at 10 uM measured after 1 hrs by LC-MS analysis; type: ADME, tissue-based, Skin of body; conditions: tissue homogenate
[5] = Chemical stability in pH 7.4 assessed as compound remaining at 10 uM measured after 1 hrs by LC-MS/MS analysis; type: physicochemical; conditions: buffer, pH 7.4, 1 h; in short: as §2
[6] = Cytotoxicity against NHEK cells assessed as cell viability at 100 uM measured after 8 hrs by CellTiter-Glo assay relative to control; type: toxicity, cell-based; conditions: human
In short: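 Primary normal human epidermal keratinocytes, expanded and seeded, exposed to 1, 10, 30 or 100 μM for 8 h; viability by CellTiter-Glo luminescence as % viable.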

[7] = Immunomodulatory activity in NHEK cells assessed as inhibition of IFN-gamma induced CXCL10 expression at 100 uM by TaqMan RTPCR analysis relative to control; type: functional; conditions: Homo sapiens
In short: (§3)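 Primary human keratinocytes seeded, held overnight at 37 °C, 5% CO2, then stimulated with Poly(I:C) 50 μg/mL plus IFNγ 5 ng/mL, with or without prodrug at 1, 10, 30 or 100 μM; gene induction measured at 8 h.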

[8] = Chemical stability in pH 4.5 assessed as compound remaining at 10 uM measured after 1 hrs by LC-MS/MS analysis; type: physicochemical; conditions: buffer, pH 4.5, 1 h; in short: as §2
[9] = test system: NHEK; experiment: Immunomodulatory activity in NHEK cells assessed as inhibition of Poly(I:C)/IFN-gamma induced IL-1 beta expression at 100 uM by TaqMan RTPCR analysis; type: functional, cell-based; conditions: Homo sapiens; in short: as §3
[10] = Metabolic stability in mouse plasma assessed as compound remaining at 10 uM measured after 1 hrs by LC-MS analysis; type: ADME, cell-free; in short: as §1
[11] = Permeability of the compound at pH 7.4 incubated for 4 hrs by PAMPA-GIT assay; type: ADME; conditions: pH 7.4, 4 h
In short: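 PAMPA-GIT sandwich: acceptor filter coated with GIT-0 lipid; donor holds 10 μM compound in pH 7.4 buffer with 0.2% DMSO, acceptor pH 7.4 sink buffer; 4 h at room temperature; both compartments sampled by LC-MS/MS; effective permeability Pe calculated with membrane retention correction.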

[12] = Immunomodulatory activity in NHEK cells assessed as inhibition of IFN-gamma induced CXCL11 expression at 100 uM by TaqMan RTPCR analysis relative to control; type: functional; conditions: Homo sapiens; in short: as §3
[13] = test system: NHEK; experiment: Effect on IL-6 expression in NHEK cells at 500 uM preincubated for 2 days and measured after 24 hrs by TaqMan RTPCR analysis; type: functional, cell-based; conditions: Homo sapiens, time 2.0 day
[14] = test system: NHEK; experiment: Effect on TLR3 mRNA expression in NHEK cells at 500 uM preincubated for 2 days and measured after 24 hrs by TaqMan RTPCR analysis; type: functional, cell-based; conditions: Homo sapiens, time 2.0 day
[15] = Prodrug conversion in C57BL6 mouse plasma assessed as itaconic acid half life at 100 mg/kg, po measured after 24 hrs by LC-MS/MS analysis; type: ADME, organism-based; conditions: in vivo
In short: (§4)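 C57BL6 mice, 25–30 g, 8.5 weeks old, given 100 mg/kg (IA or 4-MI equivalent) orally in 10% DMSO/80% PEG/10% HBS, freshly prepared; killed at 0.25–24 h, n = 3 per time point; acidified plasma and stabilized skin homogenates, methanol precipitation with internal standards, LC-MS/MS (orbitrap); PK parameters as mean ± SEM.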

[16] = Prodrug conversion in C57BL6 mouse plasma assessed as itaconic acid Tmax at 100 mg/kg, po measured after 24 hrs by LC-MS/MS analysis; type: ADME, organism-based; conditions: in vivo; in short: as §4
[17] = Prodrug conversion in C57BL6 mouse skin assessed as itaconic acid AUC (0 to t) at 100 mg/kg, po measured after 24 hrs by LC-MS/MS analysis; type: ADME, organism-based, Skin of body; conditions: in vivo
[18] = Immunomodulatory activity in NHEK cells assessed as inhibition of IL-6 mRNA expression at 100 uM preincubated for 2 days and measured after 24 hrs by TaqMan RTPCR analysis; type: functional; conditions: Homo sapiens, 48 h, time 2 day
[19] = Prodrug conversion in C57BL6 mouse skin assessed as itaconic acid half life at 100 mg/kg, po measured after 24 hrs by LC-MS/MS analysis; type: ADME, organism-based, Skin of body; conditions: in vivo; in short: as §4
[20] = Prodrug conversion in C57BL6 mouse plasma assessed as itaconic acid Cmax at 100 mg/kg, po measured after 24 hrs by LC-MS/MS analysis; type: ADME, organism-based; conditions: in vivo; in short: as §4
[21] = Prodrug conversion in C57BL6 mouse skin assessed as itaconic acid Cmax at 100 mg/kg, po measured after 24 hrs by LC-MS/MS analysis; type: ADME, organism-based, Skin of body; conditions: in vivo; in short: as §4
[22] = Prodrug conversion in C57BL6 mouse skin assessed as itaconic acid Tmax at 100 mg/kg, po measured after 24 hrs by LC-MS/MS analysis; type: ADME, organism-based, Skin of body; conditions: in vivo; in short: as §4
[23] = Immunomodulatory activity in NHEK cells assessed as inhibition of IFN-gamma induced CXCL11 expression at 30 to 100 uM by TaqMan RTPCR analysis relative to control; type: functional, Homo sapiens; conditions: dose 30-100 µM; in short: as §3
[24] = Immunomodulatory activity in NHEK cells assessed as inhibition of Poly(I:C)/IFN-gamma induced IL-1 beta expression at >= 10 uM by TaqMan RTPCR analysis relative to control; type: functional, Homo sapiens; parameters: scale not given: the % may be the effect or the level left; in short: as §3
[25] = Prodrug conversion in C57BL6 mouse plasma assessed as itaconic acid AUC (0 to t) at 100 mg/kg, po measured after 24 hrs by LC-MS/MS analysis; type: ADME, organism-based; conditions: in vivo

SMILES	Stability [1] [%]	Stability [2] [%]	Stability [3] [%]	Stability [4] [%]	Stability [5] [%]	Stability [8] [%]	Stability [10] [%]	permeability [11]	other results
C=C(CC(=O)OCOC(=O)OC(C)C)C(=O)OC	0	0	98	0	63	94	0	29.3 10^-6 cm/s	Activity [6]: > 80%; inhibition at 100 µM [7]: < 50%; Activity [9]: Active; inhibition at 100 µM [12]: < 50%
C=C(CC(=O)OC)C(=O)O	–	–	–	–	–	–	–	–	Activity [13]: inactive; Activity [14]: inactive
C=C(CC(=O)OCOC(=O)OC(C)C)C(=O)O	4.9	53	104	29	44	79	0	–	–
C=C(CC(=O)OCCCOCCCCCCCCCCCCCCCC)C(=O)OC	61	90	109	101	97	98	89	–	–
C=C(CC(=O)OCc1oc(=O)oc1C)C(=O)O	74	0	109	93	0	88	20	–	–
C=C(CC(=O)OCc1oc(=O)oc1C)C(=O)OC	0	0	100	56	69	97	0	16.3 10^-6 cm/s	–
C=C(CC(=O)OCOC(=O)C(C)(C)C)C(=O)O	14	83	100	40	22	74	3	0.08 10^-6 cm/s	–
C=C(CC(=O)OC)C(=O)OCc1oc(=O)oc1C	16	0	98	76	99	87	0	15.4 10^-6 cm/s	–
C=C(CC(=O)O)C(=O)O	–	–	–	–	–	–	–	–	Activity [13]: inactive; Activity [14]: inactive
C=C(CC(=O)OCc1oc(=O)oc1C)C(=O)OCc1oc(=O)oc1C	0	0	102	30	91	91	0	17 10^-6 cm/s	–
C=C(CC(=O)OCOC(=O)C(C)(C)C)C(=O)OCOC(=O)C(C)(C)C	0	0	106	0	104	92	0	35.8 10^-6 cm/s	–
C=C(CC(=O)OCOC(=O)C(C)(C)C)C(=O)OC	0	0	101	9.4	86	104	0	35.2 10^-6 cm/s	–
C=C(CC(=O)OC)C(=O)OCOC(=O)C(C)(C)C	5.3	0	99	15	94	109	0	33.2 10^-6 cm/s	–
C=C(CC(=O)OC)C(=O)OCCCOCCCCCCCCCCCCCCCC	67	32	103	94	75	108	44	–	–
C=C(CC(=O)OCOC(=O)OC(C)C)C(=O)OCOC(=O)OC(C)C	2.5	0	104	1.1	47	–	0	35.9 10^-6 cm/s	t1/2 [15]: 1.42 h; Tmax [16]: 0.25 h; AUCt [17]: 173 nmol·h/g; inhibition at 100 µM [18]: > 90%; Activity [6]: > 80%; t1/2 [19]: 3.32 h; Cmax [20]: 83.8 µM; Cmax [21]: 65.9 nmol/g; Tmax [22]: 1 h; inhibition (INH) [23]: >50%; Activity [24]: >50%; AUCt [25]: 108 µM·h
C=C(CC(=O)OCCCOCCCCCCCCCCCCCCCC)C(=O)O	100	68	91	87	65	90	92	3.2 10^-6 cm/s	–
